We go through four compounds from ChEMBL document CHEMBL6177921, “Enhancing the antimycobacterial efficacy of pyridine-4-carbohydrazide: linkage to additional antimicrobial agents via oxocarboxylic acids” (RSC Med Chem, 2025).

Format in all cases: functional
The subject of one assay is Aspergillus fumigatus. Nature of the assay: Antifungal activity against Aspergillus fumigatus ATCC 204305 measured after 24 to 48 hrs by microdilution broth method. The settings on record: time 24-48 hrs. Summed up: (§1)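 Filamentous fungi tested by broth microdilution per EUCAST with minor changes. Compounds were tested at 0.98–500 μM with final DMSO ≤1.0% (v/v). Plates were incubated statically, dark and humidified, at 35 ± 2 °C for 24 and 48 h. MIC was the lowest concentration showing no visible growth.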

Assay [1] concerns Candida albicans. Kind of assay: Antifungal activity against Candida albicans ATCC 24443 measured after 24 to 48 hrs by microdilution broth method. Particulars: time 24-48 hrs. Summed up:
(§2)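 Yeast broth microdilution per EUCAST, slightly modified. Medium was RPMI-1640 with 2% glucose, MOPS-buffered to pH 7.0. Compounds were tested at 0.98–500 μM with final DMSO ≤1.0% (v/v). Inoculum came from 18–24 h cultures, final ~1–5 × 10^5 CFU mL−1. Plates were incubated statically, dark and humidified, at 35 ± 2 °C. MIC was read visually at 24 and 48 h (no visible growth).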
In general terms: Broth dilution looks for growth in wells or tubes with falling amounts of substance.

For assay [2], the system named is Candida tropicalis. Nature of the assay: Antifungal activity against Candida tropicalis CCM 8264 measured after 24 to 48 hrs by microdilution broth method. The settings on record: time 24-48 hrs. In a few lines: as §2
In assay [3] the test system is Mycobacterium kansasii. Kind of assay: Antimycobacterial activity against multi-drug resistant Mycobacterium kansasii clinical isolate CNCTC 6509/96 assessed as bacterial growth inhibition incubated for 21 days by two-fold serial dilution method. The settings on record: CNCTC 6509/96, 504 h, time 21 day. Summed up: (§3)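 M. kansasii clinical isolate 6509/96 (stock dilution 10−4) in Šula's semisynthetic liquid medium; two-fold serial dilutions 1000 to 1 μM, DMSO final 1.0% v/v; final load 1.5 × 10^5 CFU mL−1; MIC read visually as complete growth inhibition at 7, 14 and 21 days.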

Assay [4] deals with Mycobacterium avium. Nature of the assay: Antimycobacterial activity against INH/RIF/rifabutin/OFX/EMB resistant Mycobacterium avium CNCTC 330/88 assessed as bacterial growth inhibition incubated for 14 days by two-fold serial dilution method. The settings on record: CNCTC 330/88, 336 h, time 14 day. Summed up:
(§4)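 M. avium CNCTC 330/88 (stock suspension dilution 10−5) grown in Šula's semisynthetic liquid medium; two-fold serial dilutions 1000 to 1 μM from DMSO stocks (final DMSO 1.0% v/v); final load 1.5 × 10^5 CFU mL−1; MIC read visually as lowest concentration giving complete growth inhibition after 14 and 21 days.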

Assay [5] deals with Pichia kudriavzevii. Nature of the assay: Antifungal activity against Candida krusei CCM 8271 measured after 24 to 48 hrs by microdilution broth method. Particulars: time 24-48 hrs. In a few lines:
as §2

Assay [6] concerns Mycobacterium kansasii. Nature of the assay: Antimycobacterial activity against INH/RIF/rifabutin/OFX/EMB Mycobacterium kansasii CNCTC 6509/96 clinical isolate assessed as bacterial growth inhibition incubated for 7 days by two-fold serial dilution method. Particulars: CNCTC 6509/96, 168 h, time 7 day. Summed up:
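Šula's liquid semisynthetic medium; M. kansasii clinical isolate 6509/96 used at stock dilution 10−4, final ~1.5 × 10^5 CFU mL−1. Two-fold dilutions ran 1000–1 μM with final DMSO 1.0% (v/v). MIC was read visually as complete growth inhibition after 7, 14 and 21 days.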

For assay [7], the system named is Candida albicans. Nature of the assay: Antifungal activity against Candida albicans CCM 8320 measured after 24 to 48 hrs by microdilution broth method. Particulars: time 24-48 hrs. Summed up: as §2
The subject of assay [8] is Candida parapsilosis. Nature of the assay: Antifungal activity against Candida parapsilosis CCM 8260 measured after 24 to 48 hrs by microdilution broth method. The settings on record: Lodderomyces parapsilosis, time 24-48 hrs. Summed up:
as §2

The test system of a further assay is Aspergillus flavus. Nature of the assay: Antifungal activity against Aspergillus flavus CCM 8363 measured after 24 to 48 hrs by microdilution broth method. The settings on record: time 24-48 hrs. In a few lines:
as §1

Assay [9] has as its system Trichophyton interdigitale. Kind of assay: Antifungal activity against Trichophyton interdigitale ATCC 9533 measured after 24 to 48 hrs by microdilution broth method. The settings on record: time 24-48 hrs.
Assay [10] relates to Mycobacterium avium. Kind of assay: Antimycobacterial activity against INH/RIF/rifabutin/OFX/EMB resistant Mycobacterium avium CNCTC 330/88 assessed as bacterial growth inhibition incubated for 21 days by two-fold serial dilution method. The settings on record: CNCTC 330/88, 504 h, time 21 day. Summed up:
as §4

In assay [11] the test system is Mycobacterium tuberculosis. Nature of the assay: Antimycobacterial activity against multidrug sensitive Mycobacterium tuberculosis H37Rv CNCTC 331/88 assessed as bacterial growth inhibition incubated for 14 days by two-fold serial dilution method. The settings on record: H37Rv CNCTC 331/88, 336 h, time 14 day.
The test system of assay [12] is Mycobacterium kansasii. Nature of the assay: Antimycobacterial activity against multi-drug resistant Mycobacterium kansasii CNCTC 6509/96 clinical isolate assessed as bacterial growth inhibition incubated for 14 days by two-fold serial dilution method. The settings on record: CNCTC 6509/96, 336 h, time 14 day. In a few lines:
as §3

The next assay has as its system Lichtheimia corymbifera. Nature of the assay: Antifungal activity against Lichtheimia corymbifera CCM 8077 measured after 24 to 48 hrs by microdilution broth method. The settings on record: time 24-48 hrs. In a few lines: as §1
Assay [13] concerns Pichia kudriavzevii. Nature of the assay: Antifungal activity against Candida krusei ATCC 6258 measured after 24 to 48 hrs by microdilution broth method. Particulars: time 24-48 hrs. In a few lines:
as §2

Assay [14] has as its system Candida parapsilosis. Kind of assay: Antifungal activity against Candida parapsilosis ATCC 22019 measured after 24 to 48 hrs by microdilution broth method. The settings on record: Lodderomyces parapsilosis, time 24-48 hrs. In a few lines:
as §2

Assay [15] concerns Mycobacterium tuberculosis. Nature of the assay: Antimycobacterial activity against Mycobacterium tuberculosis H37Rv CNCTC 331/88 assessed as bacterial growth inhibition incubated for 21 days by two fold serial dilution method. Particulars: H37Rv CNCTC 331/88, 504 h, time 21 day.
The subject of assay [16] is Candida tropicalis. Kind of assay: Antifungal activity against Candida tropicalis ATCC 750 measured after 24 to 48 hrs by microdilution broth method. Particulars: time 24-48 hrs. In a few lines: as §2
Assay [17] deals with Trichophyton interdigitale. Nature of the assay: Antifungal activity against Trichophyton interdigitale CCM 8377 measured after 24 to 48 hrs by microdilution broth method. The settings on record: time 24-48 hrs.

Values after ≈ are worked out from the molar mass of the structure shown.

In the case of `C/C(=N\NC(=O)c1ccncc1)C(=O)Nc1ccc(S(N)(=O)=O)cc1`, the minimal inhibitory concentration (MIC) is above 500 µM with Aspergillus fumigatus; above 500 µM in the assay on Candida albicans [1]; above 500 µM with Candida tropicalis [2]; 64 µM (≈ 23.1 µg/mL) in the assay with Mycobacterium kansasii [3]; at least 1000 µM in the assay with Mycobacterium avium [4]; above 500 µM with Pichia kudriavzevii [5]. In addition, the MIC in the assay on Mycobacterium kansasii [6] is 32 µM (≈ 11.6 µg/mL); against Candida albicans [7] it was above 500 µM; against Candida parapsilosis [8] it was above 500 µM; in the assay on Aspergillus flavus, above 500 µM; in assay [9] it was above 500 µM; in the assay on Mycobacterium avium [10], at least 1000 µM. The MIC was 2 µM (≈ 0.723 µg/mL) in assay [11]; 64 µM (≈ 23.1 µg/mL) in the assay on Mycobacterium kansasii [12]; above 500 µM with Lichtheimia corymbifera; above 500 µM in the assay on Pichia kudriavzevii [13]; above 500 µM with Candida parapsilosis [14]; 2 µM (≈ 0.723 µg/mL) in assay [15]. Besides, the MIC (in the assay with Candida tropicalis [16]; in assay [17]) was above 500 µM each time.
As for `C/C(=N\NC(=O)c1ccncc1)C(=O)Nc1ccc(S(=O)(=O)Nc2nccs2)cc1`, the MIC was above 500 µM with Aspergillus fumigatus; above 500 µM against Candida albicans [1]; above 500 µM in the assay with Candida tropicalis [2]; 16 µM (≈ 7.11 µg/mL) in the assay on Mycobacterium kansasii [3]; at least 1000 µM with Mycobacterium avium [4]; above 500 µM in the assay on Pichia kudriavzevii [5]. Moreover, the MIC in the assay on Mycobacterium kansasii [6] was 16 µM (≈ 7.11 µg/mL); in the assay on Candida albicans [7], above 500 µM; against Candida parapsilosis [8], above 500 µM; in the assay on Aspergillus flavus it was above 500 µM; in [9], above 500 µM; with Mycobacterium avium [10], at least 1000 µM. In addition, the MIC is 1 µM (≈ 0.444 µg/mL) in assay [11]; 16 µM (≈ 7.11 µg/mL) with Mycobacterium kansasii [12]; above 500 µM against Lichtheimia corymbifera; above 500 µM in the assay on Pichia kudriavzevii [13]; above 500 µM against Candida parapsilosis [14]; 1 µM (≈ 0.444 µg/mL) in assay [15]. Besides, the minimum inhibitory concentration (MIC) (in the assay on Candida tropicalis [16]; in [17]) was above 500 µM each time.
In the case of `C/C(=N\NC(=O)c1ccncc1)C(=O)Nc1ccc(S(=O)(=O)Nc2nc(C)cc(C)n2)cc1`, the minimum inhibitory concentration (MIC) against Aspergillus fumigatus is above 500 µM; with Candida albicans [1], above 500 µM; in the assay on Candida tropicalis [2], above 500 µM; in the assay with Mycobacterium kansasii [3], 32 µM (≈ 15 µg/mL); in the assay on Mycobacterium avium [4] it was 500 µM (≈ 234 µg/mL); in the assay with Pichia kudriavzevii [5] it was above 500 µM. Besides, the MIC in the assay with Mycobacterium kansasii [6] is 16 µM (≈ 7.48 µg/mL); in the assay on Candida albicans [7] it was above 500 µM; in the assay with Candida parapsilosis [8], above 500 µM; in the assay on Aspergillus flavus, above 500 µM; in assay [9], above 500 µM; in the assay with Mycobacterium avium [10] it was 500 µM (≈ 234 µg/mL). Moreover, the MIC in assay [11] was 1 µM (≈ 0.468 µg/mL); in the assay with Mycobacterium kansasii [12], 32 µM (≈ 15 µg/mL); against Lichtheimia corymbifera it was above 500 µM; against Pichia kudriavzevii [13], above 500 µM; in the assay with Candida parapsilosis [14], above 500 µM; in [15], 1 µM (≈ 0.468 µg/mL). Moreover, the MIC (against Candida tropicalis [16]; in assay [17]) was above 500 µM each time.
Regarding `COc1cnc(NS(=O)(=O)c2ccc(NC(=O)/C(C)=N/NC(=O)c3ccncc3)cc2)nc1`, the minimum inhibitory concentration (MIC) against Aspergillus fumigatus is above 500 µM; in the assay with Candida albicans [1], above 500 µM; with Candida tropicalis [2], above 500 µM; in the assay with Mycobacterium kansasii [3], 32 µM (≈ 15 µg/mL); with Mycobacterium avium [4], at least 1000 µM; against Pichia kudriavzevii [5] it was above 500 µM. Moreover, the MIC in the assay on Mycobacterium kansasii [6] is 32 µM (≈ 15 µg/mL); with Candida albicans [7], above 500 µM; with Candida parapsilosis [8], above 500 µM; with Aspergillus flavus it was above 500 µM; in [9], above 500 µM; with Mycobacterium avium [10] it was at least 1000 µM. The MIC in assay [11] is 2 µM (≈ 0.939 µg/mL); in the assay with Mycobacterium kansasii [12], 32 µM (≈ 15 µg/mL); in the assay with Lichtheimia corymbifera it was above 500 µM; with Pichia kudriavzevii [13], above 500 µM; with Candida parapsilosis [14], above 500 µM; in assay [15], 2 µM (≈ 0.939 µg/mL). The minimum inhibitory concentration (MIC) (in the assay with Candida tropicalis [16]; in assay [17]) was above 500 µM in each case.

The term MIC denotes the lowest concentration that inhibits growth of the organism.
